Reference: ChEMBL document CHEMBL4689842, “EUbOPEN Chemogenomics Library wave 1” (2021)
“And” between values parts separate entries of the source, which are not always exact repeats. Equal values may be shown once.

Tested on: HEK-293T
Test: Multiplex assay against HEK293T;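 as to Population Tubulin-Different-Phenotype (%): share of the cells with healthy nuclei that show this phenotype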
Assay type: toxicity, cell-based
Conditions: human
How it was run: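 Four dyes were applied at seeding to live cells: Hoechst33342, BioTracker Green Microtubule Cytoskeleton Dye, MitoTracker Red and Annexin V Alexa Fluor 680. Imaging after compound addition used a CQ1 microscope at 37°C and 5% CO2. CellPathfinder machine-learning gating then sorted cells into Hoechst high-intensity objects or normal cells, normal cells into healthy, pyknosed or fragmented nuclei, and pyknosed cells into mitotic or apoptotic, with tubulin, mitochondrial-mass and membrane-permeability phenotypes given as per cents of healthy-nucleus cells.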

[1] = 12 h, 1 µM, compound concentration 1 uM, replicate 1
[2] = 12 h, 1 µM, compound concentration 1 uM, replicate 2
[3] = 12 h, 10 µM, compound concentration 10 uM, replicate 1
[4] = 12 h, 10 µM, compound concentration 10 uM, replicate 2
[5] = 24 h, 1 µM, compound concentration 1 uM, replicate 1
[6] = 24 h, 1 µM, compound concentration 1 uM, replicate 2
[7] = 24 h, 10 µM, compound concentration 10 uM, replicate 1
[8] = 24 h, 10 µM, compound concentration 10 uM, replicate 2
[9] = 48 h, 1 µM, compound concentration 1 uM, replicate 1
[10] = 48 h, 1 µM, compound concentration 1 uM, replicate 2
[11] = 48 h, 10 µM, compound concentration 10 uM, replicate 1
[12] = 48 h, 10 µM, compound concentration 10 uM, replicate 2

Structure (SMILES): Cc1cc(C)c(S(=O)(=O)N(Cc2ccc(-c3cccc(S(C)(=O)=O)c3)cc2)Cc2ccc(C(F)(F)F)o2)c(C)c1
- Population Apoptotic (%) [1]: 47%
- Population Fragmented Nuclei (%) [1]: 13%
- Population Healthy Nuclei (%) [1]: 36%
- Population Hoechst High Intensity Objects (%) [1]: 10%
- Population Membrane Permeable-Phenotype (%) [1]: 3%
- Population Mitochondria Different-Phenotype (%) [1]: 81%
- Population Mitotic Cells (%) [1]: 52%
- Population Normal (%) [1]: 89%
- Population Pyknosed Nuclei (%) [1]: 49%
- Population Tubulin-Different-Phenotype (%) [1]: 59%
- Total Cell Count [1]: 263
- Population Apoptotic (%) [2]: 13%
- Population Fragmented Nuclei (%) [2]: 6%
- Population Healthy Nuclei (%) [2]: 49%
- Population Hoechst High Intensity Objects (%) [2]: 4%
- Population Membrane Permeable-Phenotype (%) [2]: 9%
- Population Mitochondria Different-Phenotype (%) [2]: 13%
- Population Mitotic Cells (%) [2]: 86%
- Population Normal (%) [2]: 95%
- Population Pyknosed Nuclei (%) [2]: 43%
- Population Tubulin-Different-Phenotype (%) [2]: 9%
- Total Cell Count [2]: 213
- Population Apoptotic (%) [3]: 52%
- Population Fragmented Nuclei (%) [3]: 12%
- Population Healthy Nuclei (%) [3]: 35%
- Population Hoechst High Intensity Objects (%) [3]: 14%
- Population Membrane Permeable-Phenotype (%) [3]: 10%
- Population Mitochondria Different-Phenotype (%) [3]: 89%
- Population Mitotic Cells (%) [3]: 47%
- Population Normal (%) [3]: 85%
- Population Pyknosed Nuclei (%) [3]: 51%
- Population Tubulin-Different-Phenotype (%) [3]: 90%
- Total Cell Count [3]: 216
- Population Apoptotic (%) [4]: 6%
- Population Fragmented Nuclei (%) [4]: 9%
- Population Healthy Nuclei (%) [4]: 48%
- Population Hoechst High Intensity Objects (%) [4]: 2%
- Population Membrane Permeable-Phenotype (%) [4]: 5%
- Population Mitochondria Different-Phenotype (%) [4]: 20%
- Population Mitotic Cells (%) [4]: 93%
- Population Normal (%) [4]: 97%
- Population Pyknosed Nuclei (%) [4]: 41%
- Population Tubulin-Different-Phenotype (%) [4]: 16%
- Total Cell Count [4]: 145
- Population Apoptotic (%) [5]: 43%
- Population Fragmented Nuclei (%) [5]: 13%
- Population Healthy Nuclei (%) [5]: 44%
- Population Hoechst High Intensity Objects (%) [5]: 9%
- Population Membrane Permeable-Phenotype (%) [5]: 2%
- Population Mitochondria Different-Phenotype (%) [5]: 66%
- Population Mitotic Cells (%) [5]: 56%
- Population Normal (%) [5]: 90%
- Population Pyknosed Nuclei (%) [5]: 42%
- Population Tubulin-Different-Phenotype (%) [5]: 49%
- Total Cell Count [5]: 304
- Population Apoptotic (%) [6]: 9%
- Population Fragmented Nuclei (%) [6]: 6%
- Population Healthy Nuclei (%) [6]: 64%
- Population Hoechst High Intensity Objects (%) [6]: 2%
- Population Membrane Permeable-Phenotype (%) [6]: 10%
- Population Mitochondria Different-Phenotype (%) [6]: 10%
- Population Mitotic Cells (%) [6]: 90%
- Population Normal (%) [6]: 97%
- Population Pyknosed Nuclei (%) [6]: 29%
- Population Tubulin-Different-Phenotype (%) [6]: 29%
- Total Cell Count [6]: 261
- Population Apoptotic (%) [7]: 52%
- Population Fragmented Nuclei (%) [7]: 13%
- Population Healthy Nuclei (%) [7]: 38%
- Population Hoechst High Intensity Objects (%) [7]: 15%
- Population Membrane Permeable-Phenotype (%) [7]: 9%
- Population Mitochondria Different-Phenotype (%) [7]: 74%
- Population Mitotic Cells (%) [7]: 47%
- Population Normal (%) [7]: 84%
- Population Pyknosed Nuclei (%) [7]: 48%
- Population Tubulin-Different-Phenotype (%) [7]: 89%
- Total Cell Count [7]: 225
- Population Apoptotic (%) [8]: 11%
- Population Fragmented Nuclei (%) [8]: 7%
- Population Healthy Nuclei (%) [8]: 72%
- Population Hoechst High Intensity Objects (%) [8]: 3%
- Population Membrane Permeable-Phenotype (%) [8]: 6%
- Population Mitochondria Different-Phenotype (%) [8]: 10%
- Population Mitotic Cells (%) [8]: 88%
- Population Normal (%) [8]: 96%
- Population Pyknosed Nuclei (%) [8]: 19%
- Population Tubulin-Different-Phenotype (%) [8]: 24%
- Total Cell Count [8]: 187
- Population Apoptotic (%) [9]: 46%
- Population Fragmented Nuclei (%) [9]: 13%
- Population Healthy Nuclei (%) [9]: 61%
- Population Hoechst High Intensity Objects (%) [9]: 8%
- Population Membrane Permeable-Phenotype (%) [9]: 4%
- Population Mitochondria Different-Phenotype (%) [9]: 38%
- Population Mitotic Cells (%) [9]: 53%
- Population Normal (%) [9]: 91%
- Population Pyknosed Nuclei (%) [9]: 25%
- Population Tubulin-Different-Phenotype (%) [9]: 39%
- Total Cell Count [9]: 387
- Population Apoptotic (%) [10]: 9%
- Population Fragmented Nuclei (%) [10]: 6%
- Population Healthy Nuclei (%) [10]: 81%
- Population Hoechst High Intensity Objects (%) [10]: 2%
- Population Membrane Permeable-Phenotype (%) [10]: 7%
- Population Mitochondria Different-Phenotype (%) [10]: 5%
- Population Mitotic Cells (%) [10]: 90%
- Population Normal (%) [10]: 97%
- Population Pyknosed Nuclei (%) [10]: 11%
- Population Tubulin-Different-Phenotype (%) [10]: 20%
- Total Cell Count [10]: 474
- Population Apoptotic (%) [11]: 45%
- Population Fragmented Nuclei (%) [11]: 13%
- Population Healthy Nuclei (%) [11]: 60%
- Population Hoechst High Intensity Objects (%) [11]: 6%
- Population Membrane Permeable-Phenotype (%) [11]: 7%
- Population Mitochondria Different-Phenotype (%) [11]: 57%
- Population Mitotic Cells (%) [11]: 54%
- Population Normal (%) [11]: 93%
- Population Pyknosed Nuclei (%) [11]: 25%
- Population Tubulin-Different-Phenotype (%) [11]: 80%
- Total Cell Count [11]: 302
- Population Apoptotic (%) [12]: 16%
- Population Fragmented Nuclei (%) [12]: 8%
- Population Healthy Nuclei (%) [12]: 84%
- Population Hoechst High Intensity Objects (%) [12]: 1%
- Population Membrane Permeable-Phenotype (%) [12]: 3%
- Population Mitochondria Different-Phenotype (%) [12]: 3%
- Population Mitotic Cells (%) [12]: 84%
- Population Normal (%) [12]: 98%
- Population Pyknosed Nuclei (%) [12]: 6%
- Population Tubulin-Different-Phenotype (%) [12]: 9%
- Total Cell Count [12]: 367

Structure (SMILES): Cl.O=C(c1ccc(Nc2nccc(-c3cc4ccccc4s3)n2)cc1)N1CCC(N2CCCC2)CC1
- Population Apoptotic (%) [1]: 28%
- Population Fragmented Nuclei (%) [1]: 10%
- Population Healthy Nuclei (%) [1]: 59%
- Population Hoechst High Intensity Objects (%) [1]: 8%
- Population Membrane Permeable-Phenotype (%) [1]: 17%
- Population Mitochondria Different-Phenotype (%) [1]: 14%
- Population Mitotic Cells (%) [1]: 71%
- Population Normal (%) [1]: 91%
- Population Pyknosed Nuclei (%) [1]: 29%
- Population Tubulin-Different-Phenotype (%) [1]: 73%
- Total Cell Count [1]: 657
- Population Apoptotic (%) [2]: 12%
- Population Fragmented Nuclei (%) [2]: 4%
- Population Healthy Nuclei (%) [2]: 89%
- Population Hoechst High Intensity Objects (%) [2]: 3%
- Population Membrane Permeable-Phenotype (%) [2]: 11%
- Population Mitochondria Different-Phenotype (%) [2]: 20%
- Population Mitotic Cells (%) [2]: 87%
- Population Normal (%) [2]: 96%
- Population Pyknosed Nuclei (%) [2]: 6%
- Population Tubulin-Different-Phenotype (%) [2]: 67%
- Total Cell Count [2]: 1518
- Population Apoptotic (%) [3]: 32% and 71%
- Population Fragmented Nuclei (%) [3]: 13% and 26%
- Population Healthy Nuclei (%) [3]: 21% and 0%
- Population Hoechst High Intensity Objects (%) [3]: 17% and 23%
- Population Membrane Permeable-Phenotype (%) [3]: 4% and 0%
- Population Mitochondria Different-Phenotype (%) [3]: 66% and 100%
- Population Mitotic Cells (%) [3]: 67% and 28%
- Population Normal (%) [3]: 82% and 76%
- Population Pyknosed Nuclei (%) [3]: 65% and 72%
- Population Tubulin-Different-Phenotype (%) [3]: 75% and 100%
- Population Fragmented Nuclei (%) [4]: 3% and 9%
- Population Hoechst High Intensity Objects (%) [4]: 9% and 10%
- Population Membrane Permeable-Phenotype (%) [4]: 6%
- Population Mitochondria Different-Phenotype (%) [4]: 68% and 75%
- Population Normal (%) [4]: 90% and 89%
- Population Pyknosed Nuclei (%) [4]: 58% and 87%
- Population Tubulin-Different-Phenotype (%) [4]: 97%
- Population Apoptotic (%) [5]: 17%
- Population Fragmented Nuclei (%) [5]: 8%
- Population Healthy Nuclei (%) [5]: 79%
- Population Hoechst High Intensity Objects (%) [5]: 7%
- Population Membrane Permeable-Phenotype (%) [5]: 24%
- Population Mitochondria Different-Phenotype (%) [5]: 9%
- Population Mitotic Cells (%) [5]: 82%
- Population Normal (%) [5]: 92%
- Population Pyknosed Nuclei (%) [5]: 11%
- Population Tubulin-Different-Phenotype (%) [5]: 64%
- Total Cell Count [5]: 845
- Population Apoptotic (%) [6]: 3%
- Population Fragmented Nuclei (%) [6]: 14%
- Population Healthy Nuclei (%) [6]: 82%
- Population Hoechst High Intensity Objects (%) [6]: 3%
- Population Membrane Permeable-Phenotype (%) [6]: 14%
- Population Mitochondria Different-Phenotype (%) [6]: 4%
- Population Mitotic Cells (%) [6]: 96%
- Population Normal (%) [6]: 96%
- Population Pyknosed Nuclei (%) [6]: 2%
- Population Tubulin-Different-Phenotype (%) [6]: 42%
- Total Cell Count [6]: 2625
- Population Apoptotic (%) [7]: 80% and 55%
- Population Fragmented Nuclei (%) [7]: 24% and 18%
- Population Healthy Nuclei (%) [7]: 0% and 14%
- Population Hoechst High Intensity Objects (%) [7]: 28% and 19%
- Population Membrane Permeable-Phenotype (%) [7]: 0% and 8%
- Population Mitotic Cells (%) [7]: 19% and 44%
- Population Normal (%) [7]: 71% and 80%
- Population Pyknosed Nuclei (%) [7]: 75% and 67%
- Population Apoptotic (%) [8]: 58% and 99%
- Population Fragmented Nuclei (%) [8]: 7% and 14%
- Population Hoechst High Intensity Objects (%) [8]: 17% and 16%
- Population Membrane Permeable-Phenotype (%) [8]: 9%
- Population Mitochondria Different-Phenotype (%) [8]: 84% and 66%
- Population Normal (%) [8]: 82% and 83%
- Population Pyknosed Nuclei (%) [8]: 79% and 81%
- Population Tubulin-Different-Phenotype (%) [8]: 64% and 66%
- Population Apoptotic (%) [11]: 82%
- Population Fragmented Nuclei (%) [11]: 35%
- Population Healthy Nuclei (%) [11]: 0%
- Population Hoechst High Intensity Objects (%) [11]: 30%
- Population Membrane Permeable-Phenotype (%) [11]: 0%
- Population Mitochondria Different-Phenotype (%) [11]: 100%
- Population Mitotic Cells (%) [11]: 17%
- Population Normal (%) [11]: 69%
- Population Pyknosed Nuclei (%) [11]: 63%
- Population Tubulin-Different-Phenotype (%) [11]: 100%
- Total Cell Count [11]: 159
- Population Apoptotic (%) [12]: 100%
- Population Fragmented Nuclei (%) [12]: 19%
- Population Healthy Nuclei (%) [12]: 4%
- Population Hoechst High Intensity Objects (%) [12]: 17%
- Population Membrane Permeable-Phenotype (%) [12]: 16%
- Population Mitochondria Different-Phenotype (%) [12]: 83%
- Population Mitotic Cells (%) [12]: 0%
- Population Normal (%) [12]: 82%
- Population Pyknosed Nuclei (%) [12]: 75%
- Population Tubulin-Different-Phenotype (%) [12]: 66%
- Total Cell Count [12]: 146
